Laboratory results reported in ChEMBL document CHEMBL2034884, “Synthesis, in vitro and in silico screening of ethyl 2-(6-substituted benzo[d]thiazol-2-ylamino)-2-oxoacetates as protein-tyrosine phosphatase 1B inhibitors” (Eur J Med Chem, 2012).
Blank lines part the entries; values can stand above or below the compound they belong to. Calls of active or inactive are those of the source. The rule behind the calls is not given here.

Assays:
Rattus norvegicus [1] = experiment: Hypoglycemic activity in glucose-fed normoglycemic Wistar rat assessed as decrease in rise of blood glucose at 4 mg/kg, po single dose measured up to 4 hrs post dose by oral glucose tolerance test; assay type: functional, organism-based; parameters: dose 4 mg/kg
Summary of the method: (§1)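 Male Wistar rats (200–250 g), fasted 18 h, n = 5 per group. Test agents were given orally as suspensions at the listed doses, with vehicle controls. A 2 g/kg glucose load was given by the same route 10 min later. Tail-tip blood was sampled at 0, 0.5, 1, 2, 3 and 4 h. Glucose was read by the glucose oxidase glucometer method.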

[2] = target: T1, Tyrosine-protein phosphatase non-receptor type 1 (Homo sapiens) (UniProt P18031); experiment: Inhibition of human recombinant GST-tagged PTP1B expressed in Escherichia coli TB1 cells using p-NPP as substrate at 40 uM
T1 sequence (whole entry): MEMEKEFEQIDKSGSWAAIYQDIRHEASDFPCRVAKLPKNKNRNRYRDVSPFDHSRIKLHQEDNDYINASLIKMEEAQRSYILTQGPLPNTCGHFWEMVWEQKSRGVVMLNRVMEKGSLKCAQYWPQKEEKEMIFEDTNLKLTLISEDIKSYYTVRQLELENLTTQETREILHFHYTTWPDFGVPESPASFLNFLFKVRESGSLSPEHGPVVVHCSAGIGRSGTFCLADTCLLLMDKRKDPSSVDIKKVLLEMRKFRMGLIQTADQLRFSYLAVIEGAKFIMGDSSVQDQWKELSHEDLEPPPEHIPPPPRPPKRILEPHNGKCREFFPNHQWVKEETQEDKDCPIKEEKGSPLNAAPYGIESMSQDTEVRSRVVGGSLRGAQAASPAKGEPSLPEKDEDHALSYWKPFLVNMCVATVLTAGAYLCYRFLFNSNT
Summary of the method: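 PTP-1B was cleaved from GST with thrombin and gel-filtered. Assay: 0.075 M β,β-dimethylglutarate buffer pH 7.0 with 1 mM EDTA and 1 mM DTT, 2.5 mM p-NPP, compound 40 μM final, DMSO control, 37 °C, 0.16 μg enzyme per 1 mL assay. Stopped with KOH; p-nitrophenol read at 400 nm. Residual activity is % of control, four assays, mean ± S.E.M.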

[3] = target: T1, Tyrosine-protein phosphatase non-receptor type 1 (Homo sapiens); experiment: Reversible inhibition of human recombinant GST-tagged PTP1B expressed in Escherichia coli TB1 cells using p-NPP as substrate at 100 uM after 1 hr at 4 degC
Summary of the method: (§2)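 The enzyme, cleaved from GST, was preincubated for 1 h at 4 °C or 37 °C with 100 μM compound or a DMSO control. It was then diluted 400-fold into assay solution, and residual activity was measured at 37 °C with 5 mM p-NPP final, read at 400 nm. Triplicates, mean ± S.E.M.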

[4] = target: T1, Tyrosine-protein phosphatase non-receptor type 1 (Homo sapiens); experiment: Reversible inhibition of human recombinant GST-tagged PTP1B expressed in Escherichia coli TB1 cells using p-NPP as substrate at 100 uM after 1 hr at 37 degC; summary of the method: as §2
[5] = target: T1, Tyrosine-protein phosphatase non-receptor type 1 (Homo sapiens); experiment: Slow binding inhibition of human recombinant GST-tagged PTP1B expressed in Escherichia coli TB1 cells using p-NPP as substrate
Summary of the method: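 p-Nitrophenol release from p-NPP by PTP-1B was followed over time at 400 nm at several inhibitor concentrations, at 37 °C, pH 7.0. Progress curves were examined for linearity, with and without 30 min enzyme–inhibitor preincubation before the assay.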

[6] = target: T2, Tyrosine-protein phosphatase non-receptor type 1 (Homo sapiens, UniProt P18031); experiment: Mixed-type inhibition of human recombinant GST-tagged PTP1B expressed in Escherichia coli TB1 cells using p-NPP as substrate by double reciprocal plot analysis
T2 sequence (P18031 whole entry): T1 sequence (whole entry)
Summary of the method: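 Thrombin-cleaved, gel-filtered PTP-1B in pH 7.0 β,β-dimethylglutarate/EDTA/DTT buffer at 37 °C. Initial p-NPP hydrolysis rates were measured at eight substrate concentrations (0.5–40 mM) with increasing inhibitor concentrations. p-Nitrophenol was read at 400 nm, and Km/Vmax changes were analysed by double reciprocal plots.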

[7] = target: T2, Tyrosine-protein phosphatase non-receptor type 1; experiment: Inhibition of human recombinant GST-tagged PTP1B expressed in Escherichia coli TB1 cells using p-NPP as substrate
Rattus norvegicus [8] = experiment: Hypoglycemic activity in normoglycemic Wistar rat at 100 mg/kg, po administered as single dose measured up to 5 hrs post dose; assay type: functional
Summary of the method: (§3)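 Male Wistar rats (200–250 g), n = 5 per group, given a single oral/intragastric dose suspended in 5% Tween 80. Vehicle controls received 5% Tween 80. Caudal-vein blood was taken at 0, 1, 3, 5 and 7 h and glucose read with a glucose oxidase glucometer. Results are % glycemia change versus 0 h, mean ± S.E.M., ANOVA p < 0.05.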

Rattus norvegicus [9] = experiment: Hypoglycemic activity in glucose fed normoglycemic Wistar rat assessed as decrease in rise of blood glucose at 100 mg/kg, po single dose measured up to 4 hrs post dose by oral glucose tolerance test; assay type: functional; parameters: scale not given: the % may be the effect or the level left; summary of the method: as §1
Rattus norvegicus [10] = experiment: Hypoglycemic activity in glucose-fed normoglycemic Wistar rat assessed as decrease in rise of blood glucose at 5 to 10 mg/kg, po single dose measured up to 4 hrs post dose by oral glucose tolerance test; assay type: functional, organism-based; summary of the method: as §1
Rattus norvegicus [11] = experiment: Hypoglycemic activity in normoglycemic Wistar rat at 10 mg/kg, po administered as single dose measured up to 3 hrs post dose; assay type: functional, organism-based; parameters: dose 10 mg/kg; summary of the method: as §3
Rattus norvegicus [12] = experiment: Hypoglycemic activity in normoglycemic Wistar rat at 100 mg/kg, po administered as single dose measured up to 3 hrs post dose; assay type: functional; summary of the method: as §3

inhibition [2]: inactive
Compound: CCOC(=O)C(=O)Nc1nc2ccc(OCC)cc2s1

inhibition [3]: Active
inhibition [4]: Active
inhibition [5]: inactive
Ki [6]: 7.9 µM
IC50 [7]: 8.7 µM
Compound: CCOC(=O)C(=O)Nc1nc2ccc(F)cc2s1

inhibition [3]: Active
inhibition [4]: Active
inhibition [5]: inactive
Ki [6]: 6.2 µM
IC50 [7]: 11 µM
Compound: CCOC(=O)C(=O)Nc1nc2ccc(C)cc2s1
Activity (Rattus norvegicus [8]): 26%
Activity (Rattus norvegicus [9]): >20%

inhibition [2]: inactive
Compound: CCOC(=O)C(=O)Nc1nc2ccc(OC)cc2s1

inhibition [2]: inactive
Compound: CCOC(=O)C(=O)Nc1nc2ccc(N)cc2s1

inhibition [3]: Active
inhibition [4]: Active
inhibition [5]: inactive
Ki [6]: 7.9 µM
IC50 [7]: 10.1 µM
Compound: CCOC(=O)C(=O)Nc1nc2ccc(Cl)cc2s1
Activity (Rattus norvegicus [12]): 30%
Activity (Rattus norvegicus [9]): >20%

The remaining lines, values behind:

Compound: CCOc1cc(CC(=O)N[C@@H](CC(C)C)c2ccccc2N2CCCCC2)ccc1C(=O)O
Activity (Rattus norvegicus [1]): Active

Compound: CCOC(=O)C(=O)Nc1nc2ccccc2s1
inhibition [2]: inactive

Compound: COc1ccc(Cl)cc1C(=O)NCCc1ccc(S(=O)(=O)NC(=O)NC2CCCCC2)cc1
Activity (Rattus norvegicus [10]): Active
Activity (Rattus norvegicus [11]): Active

Compound: CCOC(=O)C(=O)Nc1nc2ccc(S(C)(=O)=O)cc2s1
inhibition [2]: inactive

Compound: CCOC(=O)C(=O)Nc1nc2ccc([N+](=O)[O-])cc2s1
inhibition [2]: inactive
